These results are taken from ChEMBL document CHEMBL3272072 (J Med Chem, 1976).

Data set [1] concerns Pituitary gland. In words: Effect on thyrotropin hormone release in Sprague-Dawley rat pituitary gland at 100 ug/ml by radioimmunoassay. The class given is functional, tissue-based. The gist of the method: (§1)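 Anterior pituitaries from 20-day-old female Sprague-Dawley rats, two per 1 ml lactated Ringer's, incubated 6 hr at 37° with shaking. Medium was replaced hourly and assayed by RIA for LH, FSH, GH, PRL and TSH. Peptide was added after two preincubation periods (I3–I6), with LH-RH at I5 and I6. Agonism was read from I3/I4 release and antagonism from I5/I6. Values are in ng of NIH reference standards.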

Data set [2] addresses Substance-P receptor (Cavia porcellus) (UniProt P30547). Description: Agonist activity at NK1 receptor in guinea pig ileum assessed as increase in muscle tone. The class given is tissue-based. An outline of the steps:
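Guinea pig ileum segment suspended in a 3-ml bath of oxygenated Tyrode's solution at 38°, with contractile response recorded.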

The nature of data set [3]: Retardation factor of the compound using n-BuOH-HOAc-EtOAc-H2O at ratio of 1:1:1:1 as solvent system by thin layer chromatography. It counts as physicochemical.
The subject of data set [4] is Canis familiaris. Description: Decrease in systemic arterial blood pressure in dog at >5 ng/kg, iv measured for 2 to 20 mins after drug dosage. It counts as functional, organism-based. As to conditions: Canis lupus familiaris; Artery.
The target of data set [5] is Substance-P receptor (Rattus norvegicus) (UniProt P14600). In words: Agonist activity at NK1 receptor in Sprague-Dawley rat pituitary gland assessed as change in FSH release at 100000 ng/ml by radioimmunoassay (reference value: 613 +/- 203 ng/ml).
Substance-P receptor (Rattus norvegicus), sequence (P14600 whole entry): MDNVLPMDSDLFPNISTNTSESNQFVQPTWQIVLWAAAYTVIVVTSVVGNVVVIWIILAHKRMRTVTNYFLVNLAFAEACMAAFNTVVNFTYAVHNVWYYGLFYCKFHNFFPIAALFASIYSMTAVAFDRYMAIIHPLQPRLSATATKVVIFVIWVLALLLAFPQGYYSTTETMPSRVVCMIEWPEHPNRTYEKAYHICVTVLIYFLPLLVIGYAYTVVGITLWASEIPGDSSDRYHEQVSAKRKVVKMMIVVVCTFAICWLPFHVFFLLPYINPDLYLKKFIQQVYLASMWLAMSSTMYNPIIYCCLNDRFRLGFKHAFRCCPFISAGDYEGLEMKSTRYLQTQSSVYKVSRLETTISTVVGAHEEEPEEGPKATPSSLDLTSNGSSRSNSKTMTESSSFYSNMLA
Data set [6] shares this target. In words: Antagonist activity at NK1 receptor in Sprague-Dawley rat pituitary gland assessed as inhibition of FSH release by radioimmunoassay in presence of LH-RH. The gist of the method: as §1
Data set [7] has the same target. Description: Agonist activity at NK1 receptor in Sprague-Dawley rat pituitary gland assessed as change in FSH release at 1000 ng/ml by radioimmunoassay (reference value: 613 +/- 203 ng/ml).
Data set [8] is described as follows: Retardation factor of the compound using EtOH-H2O at ratio of 7:3 as solvent system by thin layer chromatography. It counts as physicochemical.
Data set [9] in a line: Retardation factor of the compound using n-PrOH-1N HOAc at ratio of 2:1 as solvent system by thin layer chromatography. The class given is physicochemical.
Data set [10] addresses Substance-P receptor (Rattus norvegicus) (UniProt P14600). In words: Agonist activity at NK1 receptor in Sprague-Dawley rat pituitary gland assessed as change in LH release at 1000 ng/ml by radioimmunoassay (reference value: -11 +/- 27 ng/ml).
The subject of data set [11] is Pituitary gland. In words: Effect on growth hormone release in Sprague-Dawley rat pituitary gland at 100 ug/ml by radioimmunoassay. The class given is functional, tissue-based. The gist of the method: as §1
The target of data set [12] is Substance-P receptor (Rattus norvegicus) (UniProt P14600). Description: Agonist activity at NK1 receptor in Sprague-Dawley rat pituitary gland assessed as change in FSH release at 10000 ng/ml by radioimmunoassay (reference value: 613 +/- 203 ng/ml).
Data set [13] deals with Pituitary gland. Description: Effect on prolactin release in Sprague-Dawley rat pituitary gland at 100 ug/ml by radioimmunoassay. It counts as functional, tissue-based. The gist of the method:
as §1

Data set [14] in a line: Retardation factor of the compound using EtOAc-Pyr-HOAc-H2O at ratio of 5:5:1:3 as solvent system by thin layer chromatography. It counts as physicochemical.
In data set [15] the target is Substance-P receptor (Rattus norvegicus) (UniProt P14600). In words: Agonist activity at NK1 receptor in Sprague-Dawley rat pituitary gland assessed as change in LH release at 100000 ng/ml by radioimmunoassay (reference value: -11 +/- 27 ng/ml).
In data set [16] the test system is Canis familiaris. In words: Decrease in systemic arterial blood pressure in dog at 10 ng/kg, iv measured for 2 to 20 mins after drug dosage (reference value: 140 mmHg). The class given is functional, Canis lupus familiaris, Artery.
Data set [17] addresses Substance-P receptor (Rattus norvegicus) (UniProt P14600). In words: Antagonist activity at NK1 receptor in Sprague-Dawley rat pituitary gland assessed as inhibition of LH release by radioimmunoassay in presence of LH-RH. An outline of the steps: as §1
For data set [18] the target is unchanged. In words: Agonist activity at NK1 receptor in Sprague-Dawley rat pituitary gland assessed as change in LH release at 10000 ng/ml by radioimmunoassay (reference value: -11 +/- 27 ng/ml).
Data set [19] can be described thus: Retardation factor of the compound using CHCl3-MeOH-concentrated NH4OH at ratio of 60:45:20 as solvent system by thin layer chromatography. It counts as physicochemical.

The source made the active and inactive calls. The calls are words filed in the database; no cut-off is given here.

Substance-P receptor (Cavia porcellus), sequence (P30547 whole entry): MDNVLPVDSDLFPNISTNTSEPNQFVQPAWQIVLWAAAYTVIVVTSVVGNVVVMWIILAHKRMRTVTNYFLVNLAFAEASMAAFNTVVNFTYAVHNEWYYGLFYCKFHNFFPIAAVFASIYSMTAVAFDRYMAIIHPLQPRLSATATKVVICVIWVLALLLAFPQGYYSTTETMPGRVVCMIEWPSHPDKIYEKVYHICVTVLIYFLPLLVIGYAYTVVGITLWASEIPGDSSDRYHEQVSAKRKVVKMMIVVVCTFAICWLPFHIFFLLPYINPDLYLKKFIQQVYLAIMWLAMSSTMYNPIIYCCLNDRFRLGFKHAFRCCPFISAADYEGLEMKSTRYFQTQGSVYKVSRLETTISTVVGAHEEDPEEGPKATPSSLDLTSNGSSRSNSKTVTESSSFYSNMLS

Take `CSCC[C@H](NC(=O)[C@H](CC(C)C)NC(=O)CNC(=O)[C@H](Cc1ccc(O)cc1)NC(=O)[C@H](Cc1ccccc1)NC(=O)[C@H](CCC(N)=O)NC(=O)[C@H](CCC(N)=O)NC(=O)[C@@H]1CCCN1C(=O)[C@H](CCCCN)NC(=O)[C@@H]1CCCN1C(=O)[C@@H](N)CCCNC(=N)N)C(N)=O`: the result in the data set on Pituitary gland [1], in the data set on Pituitary gland [11] and with Pituitary gland [13] was inactive. Moreover, in [2], the outcome was Active. The Rf in data set [3] was determined as 0.09; in [8], 0; in [9], 0.05; in data set [14], 0.9; in data set [19] it was 0.13. For the same molecule, the inhibition result in the data set on Canis familiaris [4] is “Active”. The Activity in data set [5] is 1330 ng/mL; in data set [7] it was 666 ng/mL; in data set [10] it was -13 ng/mL; in [12] it was 586 ng/mL; in [15], 68 ng/mL; in the data set on Canis familiaris [16] it was 110 mmHg. In data set [18], the Activity worked out at 11 ng/mL. The inhibition entry in data set [6] and in data set [17] was “inactive” each time.
